The structures appear in SMILES notation.

The text below walks through data of ChEMBL document CHEMBL1139005, “Branched diacylglycerol-lactones as potent protein kinase C ligands and alpha-secretase activators” (J Med Chem, 2006).

The test system of one experiment is W4 (Rattus norvegicus). Description: Activation of alpha secretase assessed by sAPPalpha secretion in W4 cells relative to control. Further details: concentration or dose not given beside the values.
Experiment [1] deals with Protein kinase C alpha type (Homo sapiens, UniProt P17252). Nature of the experiment: Displacement of [20-3H]PDBu from recombinant PKC alpha in presence of phosphatidylserine. The essentials: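 Competition for bound [20-3H]phorbol 12,13-dibutyrate on recombinant PKC-α with phosphatidylserine present; IC50 obtained by fitting points to the theoretical competition curve, then converted to Ki.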

Molecule `CC(C)CC(C/C=C1\CC(CO)(COC(=O)C(C)(C)C)OC1=O)CC(C)C` (configuration not stated) showed an Activity in the experiment with W4 (Rattus norvegicus) of 133%.

For `CC(C)CC(C/C=C1\CC(CO)(COC(=O)CC(C(C)C)C(C)C)OC1=O)CC(C)C` (configuration not stated), the Activity with W4 (Rattus norvegicus) was 225%.

By Ki is commonly meant a dissociation constant, usually derived from enzyme kinetics or from competition with a known ligand. In the case of `CCCCCC(=O)OCC1(CO)C/C(=C\CC(CC(C)C)CC(C)C)C(=O)O1` (configuration not stated), the Ki in experiment [1] worked out at 6.18 nM.

For `CC(C)CC(C/C=C1/C[C@@](CO)(COC(=O)C(C)(C)C)OC1=O)CC(C)C`, the Ki in experiment [1] came to 1.45 nM. Also, in the experiment on W4 (Rattus norvegicus), the Activity is 209%.

With `CC(C)CC(C/C=C1/CC(CO)(COC(=O)CC(CC(C)C)CC(C)C)OC1=O)CC(C)C` (configuration not stated), the Ki in experiment [1] was 6.88 nM.

In the case of `CC(C)CC(C/C=C1/CC(/C=C/C(=O)OC(C)(C)C)(CO)OC1=O)CC(C)C` (configuration not stated), in experiment [1], the Ki came to 18 nM. Besides, the Activity in the experiment with W4 (Rattus norvegicus) is recorded as 200%.

For `CCCCCCCC(=O)OCC1(CO)CC/C(=C\CC(CC(C)C)CC(C)C)C(=O)O1` (configuration not stated), the inhibition constant Ki in experiment [1] amounted to 129 nM.

`CC(C)CC(C/C=C1\CCC(CO)(COC(=O)C(C)(C)C)OC1=O)CC(C)C` (configuration not stated): in experiment [1], the inhibitory constant (Ki) amounted to 48 nM.

Turning to `CCCCCC(=O)OCC1(CO)CC/C(=C\CC(CC(C)C)CC(C)C)C(=O)O1` (configuration not stated), in experiment [1], the Ki stood at 147 nM.

Turning to `CCCCCCCC(=O)OCC1(CO)C/C(=C/CC(CC(C)C)CC(C)C)C(=O)O1` (configuration not stated), the Ki in experiment [1] amounted to 4.97 nM. The same molecule registered an Activity in the experiment with W4 (Rattus norvegicus) of 158%.

As for `CC(C)=CCC1(CC=C(C)C)CC(CO)(COC(=O)C(C)(C)C)OC1=O` (configuration not stated), the inhibition constant (Ki) in experiment [1] stood at 2100 nM.

Regarding `CC(C)CC(C/C=C1/CCC(CO)(COC(=O)C(C)(C)C)OC1=O)CC(C)C` (configuration not stated), the Ki in experiment [1] came to 28 nM.

Consider `CCCC(=O)O[C@@H]1[C@@H](C)[C@@]2(O)[C@@H](C=C(CO)C[C@]3(O)C(=O)C(C)=C[C@@H]23)[C@@H]2C(C)(C)[C@]12OC(=O)CCC`, for which the Activity in the experiment on W4 (Rattus norvegicus) is 185%.

With `CC(C)CCC1(CCC(C)C)CC(CO)(COC(=O)C(C)(C)C)OC1=O` (configuration not stated), the inhibition constant Ki in experiment [1] worked out at 18300 nM.

Consider `CC(C)CC(C/C=C1\CC(CO)(COC(=O)c2ccccc2)OC1=O)CC(C)C` (configuration not stated), for which the Ki in experiment [1] worked out at 16.1 nM. Besides, the Activity in the experiment on W4 (Rattus norvegicus) was determined as 131%.

Regarding `CC(C)CC(C/C=C1\CC(/C=C/C(=O)OC(C)(C)C)(CO)OC1=O)CC(C)C` (configuration not stated), the Ki in experiment [1] stood at 173 nM.

Take `CC(C)CC(C/C=C1/CC(CO)(COC(=O)c2ccccc2)OC1=O)CC(C)C` (configuration not stated): the Ki in experiment [1] came out at 6.66 nM. This molecule registered an Activity with W4 (Rattus norvegicus) of 157%.

On to `CCCCCC(=O)OCC1(CO)C/C(=C/CC(CC(C)C)CC(C)C)C(=O)O1` (configuration not stated), for which, in experiment [1], the Ki was found to be 3.78 nM.

As for `CCCCCCCC(=O)OCC1(CO)C/C(=C\CC(CC(C)C)CC(C)C)C(=O)O1` (configuration not stated), the Ki in experiment [1] stood at 6.04 nM. Further, the Activity in the experiment on W4 (Rattus norvegicus) was 141%.

Regarding `CC(C)CC(C/C=C1\CC(/C=C\C(=O)OC(C)(C)C)(CO)OC1=O)CC(C)C` (configuration not stated), in experiment [1], the Ki came to 21700 nM.

In turn, `CC(C)CC(C/C=C1/CC(CO)(COC(=O)C(C)(C)C)OC1=O)CC(C)C` (configuration not stated) came in with an Activity in the experiment with W4 (Rattus norvegicus) of 177%.
